Series [1] is described as follows: Cytotoxicity against human KB cells by Alamar blue assay. In kind it is cell-based. The conditions noted are these: read-out: ED50 (the source's name). In a few lines: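 Human oral pharyngeal carcinoma KB cells; Alamar Blue read-out with podophyllotoxin positive control; ED50 calculated relative to blanks and untreated controls.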
On the technique in general: The colour change of resazurin is a common sign of viable cells or microbes.

The test system of another series is Trypanosoma cruzi. Kind of series: Antiparasitic activity against Trypanosoma cruzi MHOM/CL/00/Tulahuan-LacZ intracellular amastigotes. The format is functional. The conditions noted are these: read-out: ED50 (the source's name).
The subject of the next series is Plasmodium falciparum. Briefly: Antiparasitic activity against chloroquine-sensitive Plasmodium falciparum 3D7 in erythrocytes. The format is functional. The conditions noted are these: read-out: ED50 (the source's name).
For series [2], the target named is Trypanothione reductase (Trypanosoma cruzi) (UniProt P28593). Briefly: Inactivation of Trypanosoma cruzei trypanothione reductase at 200 uM. In a few lines: (§1)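 Recombinant T. cruzi TR (0.5 μM) preincubated at 25 °C with inhibitor, with or without 200 μM NADPH, in 40 mM HEPES, 1 mM EDTA, pH 7.5; 5 μL aliquots taken over time into standard assay (100 μM NADPH, 110 μM TS2, A340 decrease). Inhibitor from fresh or stored DMSO stock (stored at 4 °C); half-time at 100 μM. Controls: enzyme+NADPH+DMSO, enzyme+inhibitor without NADPH.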

Series [3] is described as follows: Inhibition of Plasmodium falciparum thioredoxin reductase in presence of 34 uM thioredoxin 2 substrate. Summed up:
(§2)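 Direct assay at 25 °C, NADPH oxidation at 340 nm, 100 μM NADPH, 1% DMSO; six to eight inhibitor levels 0–100 μM, duplicate. TR: 100 μM TS2, 100 mM phosphate pH 7.0. GR (human): 500 or 50 μM GSSG, 100 mM potassium phosphate pH 7.0, 200 mM KCl. P. falciparum TrxR: 34 μM D. melanogaster thioredoxin-2, 100 mM phosphate pH 7.4, 2 mM EDTA.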

Series [4] is described as follows: Inhibition of Plasmodium falciparum thioredoxin reductase after 5 min pre-incubation with NADPH in presence of 34 uM thioredoxin 2 substrate. Summed up: (§3)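 Enzyme (T. cruzi TR, human GR or P. falciparum TrxR) preincubated 5 min at 25 °C with 160 μM NADPH and 0–20 μM inhibitor, 2% DMSO, 50 μL; 5 μL aliquot into respective standard assay with substrate at 5× Km (100 μM TS2, 500 μM GSSG, 34 μM thioredoxin-2), residual activity at 340 nm.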

Another series deals with Leishmania donovani. Briefly: Antiparasitic activity against Leishmania donovani MHOM/ET/67/HU3 intracellular amastigotes. The format is functional. The conditions noted are these: read-out: ED50 (the source's name).
Series [5] deals with Trypanosoma brucei rhodesiense. Kind of series: Antiparasitic activity against Trypanosoma brucei rhodesiense STIB900 blood stream form. In kind it is functional. The conditions noted are these: read-out: ED50 (the source's name). Summed up:
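Bloodstream-form parasites treated for 3 days; viability by tetrazolium salt colorimetric assay with pentamidine isethionate reference; ED50 derived by sigmoidal regression.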

The nature of series [6]: Toxicity in macrophages at >=156 uM. In kind it is cell-based. The following applies: human, macrophage.
The target in series [7] is Trypanothione reductase (Trypanosoma cruzi) (UniProt P28593). Kind of series: Inhibition of reduced Trypanosoma cruzei trypanothione reductase at freshly prepared 100 uM. In a few lines: as §1
In series [8] the target is T1, Trypanothione reductase (Trypanosoma cruzi, UniProt P28593). Kind of series: Inhibition of Trypanosoma cruzi trypanothione reductase in presence of 100 uM TS2 substrate. Summed up: as §2
Series [9] concerns the target T1, Trypanothione reductase. Kind of series: Inhibition of Trypanosoma cruzi trypanothione reductase after 5 mins pre-incubation with NADPH in presence of 100 uM TS2 substrate. Summed up: as §3
For series [10], the target named is T2, Glutathione reductase, mitochondrial (Homo sapiens, UniProt P00390).
T2 sequence (P00390 whole entry): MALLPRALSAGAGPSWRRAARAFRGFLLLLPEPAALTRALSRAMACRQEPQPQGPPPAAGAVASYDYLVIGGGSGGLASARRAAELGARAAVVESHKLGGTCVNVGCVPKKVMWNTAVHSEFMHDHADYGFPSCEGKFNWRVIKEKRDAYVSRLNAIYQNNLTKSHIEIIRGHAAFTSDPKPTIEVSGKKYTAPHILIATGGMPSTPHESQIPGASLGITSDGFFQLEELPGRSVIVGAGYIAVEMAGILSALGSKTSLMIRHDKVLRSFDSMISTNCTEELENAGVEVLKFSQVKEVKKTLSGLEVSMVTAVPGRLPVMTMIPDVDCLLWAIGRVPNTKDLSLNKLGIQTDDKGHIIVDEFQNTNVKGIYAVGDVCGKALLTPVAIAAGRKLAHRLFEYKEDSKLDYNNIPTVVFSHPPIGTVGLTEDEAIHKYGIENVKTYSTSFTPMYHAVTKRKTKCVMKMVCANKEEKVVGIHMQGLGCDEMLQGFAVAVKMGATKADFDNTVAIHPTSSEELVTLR
Kind of series: Inhibition of human glutathione reductase in presence of 500 uM GSSG substrate. In a few lines:
as §2

Series [11] has as its target T2, Glutathione reductase, mitochondrial. Kind of series: Inhibition of human glutathione reductase in presence of 50 uM GSSG substrate. Summed up: as §2
For series [12] the target is unchanged. Kind of series: Inhibition of human glutathione reductase after 5 mins pre-incubation with NADPH in presence of 500 uM GSSG substrate. In a few lines: as §3
In series [13] the target is Trypanothione reductase (Trypanosoma cruzi) (UniProt P28593). Kind of series: Inhibition of Trypanosoma cruzei reduced trypanothione reductase at 5 uM freshly prepared compound within less than 5 mins. Summed up:
as §1

Series [14] has the same target. Briefly: Inhibition of Trypanosoma cruzei trypanothione reductase at 5 uM stored compound within 5 mins. Summed up: as §1
Series [15] has the same target. Kind of series: Inactivation of Trypanosoma cruzei reduced trypanothione reductase at 100 uM freshly prepared compound. On the set-up: scale not given: the % may be the effect or the level left. Summed up:
as §1

For series [16] the target is unchanged. Briefly: Inactivation of Trypanosoma cruzei reduced trypanothione reductase at 100 uM stored compound. On the set-up: scale not given: the % may be the effect or the level left. In a few lines:
as §1

For series [17] the target is unchanged. Kind of series: Inhibition of Trypanosoma cruzei reduced trypanothione reductase at 100 uM. In a few lines: as §1

This is an account of results in ChEMBL document CHEMBL1140293, “Irreversible inactivation of trypanothione reductase by unsaturated Mannich bases: a divinyl ketone as key intermediate” (J Med Chem, 2005).

Activity calls are given as the source filed them. No cut-off for these calls is given here.

Trypanothione reductase (Trypanosoma cruzi), sequence (P28593 whole entry, looked up): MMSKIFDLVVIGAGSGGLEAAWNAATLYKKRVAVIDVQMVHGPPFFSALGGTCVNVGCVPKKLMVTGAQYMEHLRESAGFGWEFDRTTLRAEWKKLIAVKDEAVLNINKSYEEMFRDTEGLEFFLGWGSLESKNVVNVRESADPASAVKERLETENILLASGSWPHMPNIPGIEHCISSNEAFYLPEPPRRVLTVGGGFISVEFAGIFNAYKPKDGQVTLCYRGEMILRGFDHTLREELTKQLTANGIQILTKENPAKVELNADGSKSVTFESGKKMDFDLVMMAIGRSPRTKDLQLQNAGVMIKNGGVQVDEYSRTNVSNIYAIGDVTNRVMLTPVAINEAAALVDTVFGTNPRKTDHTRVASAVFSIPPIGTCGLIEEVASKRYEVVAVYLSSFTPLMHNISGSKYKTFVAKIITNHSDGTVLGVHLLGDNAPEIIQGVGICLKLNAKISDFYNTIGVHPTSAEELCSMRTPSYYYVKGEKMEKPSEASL
T1 sequence (P28593 whole entry): as the sequence (P28593 whole entry, looked up) above

For the compound `COc1cc([C@@H]2c3cc4c(cc3[C@H](O)[C@H]3COC(=O)[C@H]23)OCO4)cc(OC)c1OC` [PODOFILOX], in [1], the CC50 worked out at 0.07 µM.
Turning to `O=C(Cn1ccnc1[N+](=O)[O-])NCc1ccccc1` [BENZNIDAZOLE], the EC50 in the series with Trypanosoma cruzi was found to be 4.2 µM.
For the compound `CCN(CC)CCCC(C)Nc1ccnc2cc(Cl)ccc12` (centres undefined) [CHLOROQUINE], the EC50 in the series with Plasmodium falciparum stood at 0.0058 µM.
For the compound `CN(C)CC(C)(C)C(=O)/C=C/c1ccccc1Cl`, the outcome in series [2] was inactive.
`C=CC(=O)/C=C/c1ccccc1Cl`: the IC50 in [3] stood at 3.7 µM; in series [4], 0.4 µM; at Trypanothione reductase [8], 8 µM; at Trypanothione reductase [9], 2 µM; in series [10], 190 µM; in [11], 18.5 µM. In addition, in [12], the half-maximal inhibitory concentration (IC50) turned out to be 5 µM. For the same compound, the EC50 is 68 µM in the series with Leishmania donovani, 1.9 µM in series [5], 12.5 µM with Trypanosoma cruzi and 46.7 µM in the series with Plasmodium falciparum. In addition, in series [1], the CC50 worked out at 1230 µM. The Activity entry in [6] was “Toxic”. This compound yielded a T1/2 in series [7] of less than 0.75 min.
Take `CN(C)CCC(=O)/C=C/c1ccccc1Cl`: the EC50 in the series on Leishmania donovani was 41.6 µM; in [5] it was 1.8 µM; with Trypanosoma cruzi, 8.7 µM; with Plasmodium falciparum it was 27 µM. In series [1], the CC50 turned out to be 14.2 µM. The compound also returned a T1/2 in series [7] of 8.6 min. Moreover, the inhibition in series [13] is 30%; in series [14] it was 70%. The Activity in series [15] and in series [16] was more than 99% throughout.
In the case of `O=C(/C=C/c1ccccc1Cl)CCN1CCCCC1`, the EC50 in the series with Leishmania donovani is 13 µM; in [5], 0.8 µM; in the series with Trypanosoma cruzi it was 11.8 µM; in the series with Plasmodium falciparum, 16.2 µM. Also, the CC50 in series [1] was 7.3 µM. In series [7], this compound had a T1/2 of 7.5 min.
`O=C(/C=C/c1ccccc1Cl)CCN1CCOCC1`: the T1/2 in [7] worked out at 2 min.
For the compound `O=C1C=CC(c2ccccc2Cl)C1` (centres undefined), the result in [17] was inactive.
On to `N=C(N)c1ccc(OCCCCCOc2ccc(C(=N)N)cc2)cc1` [PENTAMIDINE], for which the results for the EC50 (in the series on Leishmania donovani; in series [5]; with Trypanosoma cruzi) were 28.9 µM, 0.0001 µM and 4.2 µM, respectively.

One may read the IC50 as the concentration that gives 50% inhibition. A word on the inhibition: it is the percentage by which the read-out fell short of the control.
